Laboratory results as given in ChEMBL document CHEMBL4834471 (J Med Chem, 2021).
Active and inactive are the calls of the source. No cut-off for these calls is given here.

What was measured:
Mus musculus = experiment: Antiinflammatory activity in zymosan-induced CD-1 mouse peritonitis model assessed as reduction in LTC4 level at 3 mg/kg, po preincubated with compound for 60 mins followed by zymosan addition and measured after 30 mins by ELISA; type: functional, organism-based; conditions: time 90.0 min
How it was run: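 Oral dosing at 3 mg/kg in zymosan-induced peritonitis; mice killed 30 min after zymosan; LTC4 in peritoneal exudate measured by ELISA; two-tailed unpaired t-test of log data.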

Monocyte = experiment: Cytotoxicity against human monocytes assessed as reduction in LDH release at 1 to 10 uM after 2 to 24 hrs by CytoTox96 nonradioactive assay; type: cell-based; conditions: dose lower 1 µM, time lower 2 hrs, dose upper 10 µM, time upper 24 hrs
How it was run: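 Monocytes at 4 × 10^5/mL in monocyte medium treated 2 or 24 h at 37 °C, 5% CO2, with 0.1% DMSO vehicle. LDH release measured by CytoTox 96 kit, with Triton X-100 (0.8%) defining maximum release.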

Structure (SMILES) | Activity (Mus musculus) | Activity (Monocyte)
CC(c1cc2ccccc2s1)N(O)C(N)=O (configuration not stated) | inactive | 
Cc1c(C)c2c(c(C)c1O)CC[C@@](C)(CCCC(C)CCCC(C)CCCC(C)C(=O)O)O2 (some centres not stated) |  | Non-Toxic
